Reference: ChEMBL document CHEMBL4732148 (Eur J Med Chem, 2021)
Activity calls are given as the source filed them. The rule behind the calls is not given here.

Tests used:
Hepatitis C virus [1] = experiment: Antiviral activity against HCV infected in human Huh-7 cells assessed as reduction in viral replication measured after 48 hrs by luciferase reporter gene assay; format: functional, organism-based, Hepacivirus hominis; conditions: Huh-7, 48 h
Outline: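 Replicon-bearing Huh7 cells seeded at 10,000/well and allowed to attach for 24 h at 37 °C. Triplicate biological wells then treated 48 h with compound in DMEM, 10% FBS, 0.5% DMSO final. Bright-Glo luminescence expressed relative to untreated cells. IC50 from a four-parameter logistic fit.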

[2] = Cytotoxicity against human Huh-7 cells assessed as reduction in cell viability measured after 48 hrs by celltiter-glo assay; format: cell-based; conditions: read-out: TC50
[3] = Cytotoxicity against human BXPC-3 cells assessed as reduction in cell viability measured after 96 hrs by celltiter-glo assay; format: cell-based; conditions: read-out: TC50
[4] = Stability in pH 8 aqueous buffer assessed as parent compound remaining at 200 uM measured after 4 hrs by UV spectrophotometry; format: physicochemical; conditions: read-out: Stabilty
Outline: (§1)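 Compound diluted to […] in aqueous buffers at pH 1.0, 2.0, 4.0, 6.0 or 8.0 and held 4 h at 40 °C. Intact prodrug separated by reverse-phase HPLC. 260 nm peak area after incubation compared with untreated prodrug, giving % remaining.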

HepG2 = experiment: Cytotoxicity against human HepG2 cells assessed as reduction in cell viability measured after 96 hrs by celltiter-glo assay; format: functional; conditions: read-out: TC50 (the source's name)
[5] = Stability in pH 2 aqueous buffer assessed as parent compound remaining at 200 uM measured after 4 hrs by UV spectrophotometry; format: physicochemical; conditions: read-out: Stabilty; outline: as §1
[6] = Toxicity in human Huh-7 cells assessed as reduction in cell viability measured after 96 hrs by celltiter-glo assay; format: cell-based; conditions: read-out: TC50
[7] = Cytotoxicity against human MCF7 cells assessed as reduction in cell viability measured after 96 hrs by celltiter-glo assay; format: cell-based; conditions: read-out: TC50
[8] = Stability in pH 1 aqueous buffer assessed as parent compound remaining at 200 uM measured after 4 hrs by UV spectrophotometry; format: physicochemical; conditions: read-out: Stabilty; outline: as §1
[9] = Stability in pH 6 aqueous buffer assessed as parent compound remaining at 200 uM measured after 4 hrs by UV spectrophotometry; format: physicochemical; conditions: read-out: Stabilty; outline: as §1
[10] = Cytotoxicity against HEK293 cells assessed as reduction in cell viability measured after 96 hrs by celltiter-glo assay; format: cell-based; conditions: human, read-out: TC50
[11] = Stability in pH 4 aqueous buffer assessed as parent compound remaining at 200 uM measured after 4 hrs by UV spectrophotometry; format: physicochemical; conditions: read-out: Stabilty; outline: as §1
[12] = Ratio of gemcitabine TC50 to test compound TC50 for cytotoxicity against human BXPC-3 cells assessed as reduction in cell viability; format: cell-based
[13] = Ratio of gemcitabine TC50 to test compound TC50 for cytotoxicity against human MCF7 cells assessed as reduction in cell viability; format: cell-based
[14] = Cytotoxicity against human Huh-7 cells assessed as reduction in cell viability measured after 48 hrs in presence of ENT1 inhibitor NBTI […]; format: cell-based; conditions: with NBTI (ENT1 inhibitor; concentration not stated), read-out: TC50
Hepatitis C virus [15] = experiment: Antiviral activity against HCV infected in human Huh-7 cells assessed as reduction in viral replication at 500 nM measured after 24 to 30 hrs by luciferase reporter gene assay; format: functional, Hepacivirus hominis; design: scale not given: the % may be the effect or the level left; conditions: time 24-30 hrs
Outline: (§2)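 Huh7 luciferase replicon cells treated with 500 nM compound or mock for up to 48 h. Cells were lysed at various times and the lysates snap-frozen in liquid nitrogen. All lysates were then assayed for luciferase together.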

Hepatitis C virus [16] = experiment: Antiviral activity against HCV infected in human Huh-7 cells assessed as reduction in viral replication at 25 to 1000 nM measured after 48 hrs in presence of deoxycytidine by luciferase reporter gene assay; format: functional, organism-based; conditions: Hepacivirus hominis, dose 25-1000 nM
Outline: (§3)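 Huh7 cells carrying an HCV luciferase replicon, grown in DMEM with 10% FBS and G418. Cells treated 48 h continuously with compound at 25–1,000 nM, either alone or together with 50 µM cytidine or 2′-deoxycytidine. Luciferase activity read in lysates. Three biological replicates, SD.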

Hepatitis C virus [17] = experiment: Antiviral activity against HCV infected in human Huh-7 cells assessed as reduction in viral replication at 500 nM measured after 48 hrs by luciferase reporter gene assay; format: functional, organism-based; conditions: Hepacivirus hominis; outline: as §2
Hepatitis C virus [18] = experiment: Antiviral activity against HCV infected in human Huh-7 cells assessed as reduction in viral replication at 25 to 1000 nM measured after 48 hrs in presence of cytidine by luciferase reporter gene assay; format: functional, organism-based; conditions: Hepacivirus hominis, dose 25-1000 nM; outline: as §3

Row | Structure (SMILES) | IC50 (Hepatitis C virus [1]) | CC50 at 48 h [2] | further results
1 | O=C(Nc1ccn([C@@H]2O[C@H](CO)[C@@H](O)C2(F)F)c(=O)n1)c1ccc(Cl)cc1 | 37.6 nM | 138 µM | 
2 | O=C(Nc1ccn([C@@H]2O[C@H](CO)[C@@H](O)C2(F)F)c(=O)n1)c1ccc2c(c1)OCCO2 | 127 nM | 855 µM | CC50 at 96 h [3]: 1.2 µM; remaining at 4 h, 200 µM [4]: 100%; CC50 (HepG2): 1.1 µM; remaining at 4 h, 200 µM [5]: 100%; CC50 at 96 h [6]: 3.3 µM; CC50 at 96 h [7]: 1.4 µM; remaining at 4 h, 200 µM [8]: 71%; remaining at 4 h, 200 µM [9]: 100%; CC50 at 96 h [10]: 5.6 µM; remaining at 4 h, 200 µM [11]: 100%; selectivity ratio [12]: ≤ 620; selectivity ratio [13]: ≤ 24
3 | O=C(Nc1ccn([C@@H]2O[C@H](CO)[C@@H](O)C2(F)F)c(=O)n1)c1ccc2c(c1)OC(F)(F)O2 | 46.4 nM | 188 µM | 
4 | CCc1ccc(C(=O)Nc2ccn([C@@H]3O[C@H](CO)[C@@H](O)C3(F)F)c(=O)n2)cc1 | 58.4 nM | 490 µM | CC50 at 48 h [14]: 360 µM
5 | O=C(Nc1ccn([C@@H]2O[C@H](CO)[C@@H](O)C2(F)F)c(=O)n1)c1c(Br)ccc2c1OCO2 | 340 nM | 2210 µM | 
6 | O=C(Nc1ccn([C@@H]2O[C@H](CO)[C@@H](O)C2(F)F)c(=O)n1)c1cc(Cl)cc(Cl)c1 | 25.5 nM | 110 µM | remaining at 4 h, 200 µM [4]: 35.4%; CC50 (HepG2): 0.6 µM; remaining at 4 h, 200 µM [5]: 82%; Activity (Hepatitis C virus [15]): 50%; CC50 at 96 h [6]: 4.2 µM; Activity (Hepatitis C virus [16]): inactive; CC50 at 96 h [7]: 0.33 µM; remaining at 4 h, 200 µM [8]: 35%; remaining at 4 h, 200 µM [9]: 99.6%; CC50 at 96 h [10]: 1.2 µM; remaining at 4 h, 200 µM [11]: 98.4%; Activity (Hepatitis C virus [17]): Active; selectivity ratio [13]: ≤ 24; Activity (Hepatitis C virus [18]): inactive
7 | COc1c(Cl)cc(C(=O)Nc2ccn([C@@H]3O[C@H](CO)[C@@H](O)C3(F)F)c(=O)n2)cc1Cl | 19.3 nM | > 100 µM | 
8 | O=C(Nc1ccn([C@@H]2O[C@H](CO)[C@@H](O)C2(F)F)c(=O)n1)c1ccc(Cl)cc1Cl | 77.5 nM | > 100 µM | 
9 | O=C(Nc1ccn([C@@H]2O[C@H](CO)[C@@H](O)C2(F)F)c(=O)n1)C1Cc2ccccc2C1 | 10 nM | > 500 µM | 
10 | O=C(Nc1ccn([C@@H]2O[C@H](CO)[C@@H](O)C2(F)F)c(=O)n1)c1cccc2c1CCCC2 | 161 nM | 92 µM | 
11 | COc1ccc(C(=O)Nc2ccn([C@@H]3O[C@H](CO)[C@@H](O)C3(F)F)c(=O)n2)cc1 | 60 nM | 572 µM | 
12 | O=C(Nc1ccn([C@@H]2O[C@H](CO)[C@@H](O)C2(F)F)c(=O)n1)c1ccc2c(c1)OCCCO2 | 91.5 nM | 881 µM | 
13 | CC1(C)Cc2ccc(C(=O)Nc3ccn([C@@H]4O[C@H](CO)[C@@H](O)C4(F)F)c(=O)n3)cc2O1 | 177 nM | 1160 µM | 
14 | O=C(Nc1ccn([C@@H]2O[C@H](CO)[C@@H](O)C2(F)F)c(=O)n1)c1cc2c(cc1[N+](=O)[O-])OCO2 | 46.7 nM | > 500 µM | 
15 | O=C(Nc1ccn([C@@H]2O[C@H](CO)[C@@H](O)C2(F)F)c(=O)n1)c1ccc2cc(Br)ccc2c1 | 185 nM | 74 µM | 
16 | O=C(Nc1ccn([C@@H]2O[C@H](CO)[C@@H](O)C2(F)F)c(=O)n1)c1ccc2c(c1)C(=O)c1ccccc1C2=O | 12.8 nM | 249 µM | 
17 | COc1ccc2cc(C(=O)Nc3ccn([C@@H]4O[C@H](CO)[C@@H](O)C4(F)F)c(=O)n3)ccc2c1 | 93.5 nM | 168 µM | 
18 | O=C(Nc1ccn([C@@H]2O[C@H](CO)[C@@H](O)C2(F)F)c(=O)n1)c1ccc2c(c1)CCC2 | 58.6 nM | 378 µM | 
19 | O=C(Nc1ccn([C@@H]2O[C@H](CO)[C@@H](O)C2(F)F)c(=O)n1)c1ccc2ccccc2c1 | 126 nM | 125 µM | 
20 | O=C(Nc1ccn([C@@H]2O[C@H](CO)[C@@H](O)C2(F)F)c(=O)n1)c1ccc2c(c1)CCCC2 | 86 nM | 132 µM | 
21 | COc1cc(OC)cc(C(=O)Nc2ccn([C@@H]3O[C@H](CO)[C@@H](O)C3(F)F)c(=O)n2)c1 | 73.4 nM | 962 µM | CC50 (HepG2): 3 µM; CC50 at 96 h [6]: 18.5 µM; Activity (Hepatitis C virus [16]): inactive; CC50 at 96 h [7]: 1.6 µM; CC50 at 96 h [10]: 4 µM; selectivity ratio [13]: ≤ 24; Activity (Hepatitis C virus [18]): inactive
22 | COc1cccc(OC)c1C(=O)Nc1ccn([C@@H]2O[C@H](CO)[C@@H](O)C2(F)F)c(=O)n1 | 451 nM | 4580 µM | 
23 | COC(=O)N[C@H](C(=O)N1CCC[C@H]1c1ncc(-c2ccc(-c3ccc(-c4cnc([C@@H]5CCCN5C(=O)[C@@H](NC(=O)OC)C(C)C)[nH]4)cc3)cc2)[nH]1)C(C)C | 0.031 nM |  | 
24 | O=C(Nc1ccn([C@@H]2O[C@H](CO)[C@@H](O)C2(F)F)c(=O)n1)c1ccc2c(c1)CCO2 | 145 nM | 954 µM | 
25 | Cc1ccc(C(=O)Nc2ccn([C@@H]3O[C@H](CO)[C@@H](O)C3(F)F)c(=O)n2)cc1 | 43.1 nM | 329 µM | CC50 at 48 h [14]: 240 µM
26 | Cc1cc2c(cc1C(=O)Nc1ccn([C@@H]3O[C@H](CO)[C@@H](O)C3(F)F)c(=O)n1)OCCO2 | 1690 nM | 626 µM | 
27 | O=C(Nc1ccn([C@@H]2O[C@H](CO)[C@@H](O)C2(F)F)c(=O)n1)c1ccc(Cl)c(Cl)c1 | 17.4 nM | > 100 µM | 
